Compound activity (PubChem)
MITF TRPM1 HTS = activators of MITF-driven TRPM1 promoter reporter, primary screen, cell-based, SK-MEL-5, luciferase, single point. SK-MEL-5 TRPM1-promoter luciferase, 24 h; % of positive control, neutral wells = 0. activation, % at 12.5 µM. actives 0.75% (n = 300,000). AID 588334, 2011;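 active = mean activation of at least 80% with every replicate also reaching 80%; inconclusive = mean reaches 80% but some replicate falls short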;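 note: 0% = neutral control wells and 100% = parthenolide positive control wells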
Vif inh = HIV Vif self-association inhibitors, primary screen, imaging, HEK293T, single point; HEK293T cells, Vif self-association by quenched fluorescence, 24 h; inhibition, % at 7.49 µM; actives 0.35% (n = 340,000); AID 602346, 2012; in the data active = inhibition above about 50%, passing the limit was not always enough; inconclusive = no clear call, values can overlap the other calls; inactive = below about 31%
Wnt bcat act = Wnt/beta-catenin pathway activators, primary screen, cell-based, plate reader, single point | Wnt/beta-catenin reporter cell assay, activator | activation, % at 9.35 µM | actives 1.2% (n = 300,000); in the data active = activation above about 30%, passing the limit was not always enough; inconclusive = no clear call, values can overlap the other calls;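 note: 0% = neutral control wells and 100% = positive control wells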
esBAF inh = Bmi1 luciferase reporter increase in mESCs, primary screen, esBAF inhibitor project, mouse ES cells, Bmi1 luciferase knock-in, single point; 24 h; 100% = twice the neutral-well signal; reporter increase, % at 12.5 µM; actives 2% (n = 350,000); in the data active = activation above about 40%; inconclusive = no clear call, values can overlap the other calls;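 note: 0% = median of the plate's neutral control wells and 100% = double that signal; a rise in the Bmi1 reporter signal indicates esBAF inhibition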
Xi reactivation = activators of inactive X chromosome reactivation, primary screen, imaging, XiGFP fibroblasts, GFP high-content imaging, set 2 | XiGFP mouse fibroblasts, % GFP-positive cells imaging, 3 d; cells co-treated with 5-aza-dC sensitizer; scaled so ellipticine positive control = 100% | activation, % at 7.58 µM | actives 0.055% (n = 360,000) | AID 743238, 2013;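 active = mean normalized replicate activation at least 10% and every replicate at or above 10%; inconclusive = only one of the two criteria met; inactive = mean below 10% and not all replicates reach 10%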;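 note: 0% = median of on-plate neutral control wells and 100% = ellipticine 6 µM median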
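System: XiGFP fibroblasts, SV40-immortalized. Medium: DMEM plus 5-aza-dC sensitizer. Doses: single point. Timing: 3 d treatment, 15 min room-temperature fixation. Control set: ellipticine 6 µM.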
* = called active by the depositor. This is a sample that favours compounds with a hit; in the whole collection about 2.6% have one here.

How did COc1ccc(NC(=O)N2C[C@@H]3[C@H](c4ccccc42)[C@H](CO)N3Cc2ccccn2)cc1 do in these assays?
esBAF inh: 14; Xi reactivation: 0

What do the screens show for `O=C(CNC(=O)c1cccs1)c1ccc(Cl)cc1`?
MITF TRPM1 HTS: 130*; Vif inh: 8; Wnt bcat act: 5; esBAF inh: 39; Xi reactivation: 0

How did N#C/C(=C\c1ccc(N2CCOCC2)o1)C(=O)NC1CCCCC1 do in these assays?
Vif inh: inactive; Wnt bcat act: 10; esBAF inh: 46; Xi reactivation: 1

How did COc1ccc(-c2ccc3nccn3c2)cc1 do in these assays?
Vif inh: 7; Wnt bcat act: -1; esBAF inh: 45*; Xi reactivation: 0

How did CN(C)c1ccc(C(=O)/C=C/c2ccccc2)cc1 do in these assays?
MITF TRPM1 HTS: inconclusive; Vif inh: 8; esBAF inh: 68*; Xi reactivation: 0

What do the screens show for `CO[C@@H]1CN(C)C(=O)c2ccc(NC(=O)C3CC3)cc2OC[C@@H](C)N(CCC(F)(F)F)C[C@H]1C`?
Xi reactivation: -1

Results for CCC(=O)N1c2ccccc2NC2=C(C(=O)CC(c3ccco3)C2)C1c1ccco1 (stereo not drawn) ?
MITF TRPM1 HTS: -10; Vif inh: -4; esBAF inh: 2

How did Cc1nc2c(-c3ccccc3)c[nH]n2c(=O)c1Cc1ccccc1 do in these assays?
MITF TRPM1 HTS: 20; Vif inh: -1; Wnt bcat act: 6; esBAF inh: 47*; Xi reactivation: 0

Results for C[C@H](CO)N1C[C@H](C)[C@H](CN(C)C)Oc2ccc(NC(=O)Nc3cccc4ccccc34)cc2CC1=O ?
esBAF inh: 4; Xi reactivation: 0

Results for CCCNC(=O)[C@H]1[C@H](CO)[C@H]2Cn3c(ccc(-c4ccccc4F)c3=O)[C@@H]1N2S(C)(=O)=O ?
esBAF inh: 2; Xi reactivation: 0

What do the screens show for `COCCn1c(C)cc(C(=O)CSc2ccc3ccccc3n2)c1C`?
MITF TRPM1 HTS: 87*; Vif inh: -8; esBAF inh: 8

What do the screens show for `CC(=O)N1[C@@H]2CN(CC3CC3)C[C@H]1C2c1ccc(Br)cc1` (stereo partly drawn)?
Xi reactivation: 0

How did O=C(NNc1c2ccccc2nc2ccccc12)c1cccc(O)c1 do in these assays?
MITF TRPM1 HTS: -7; Vif inh: -5; Xi reactivation: 0

What do the screens show for `COC(=O)N/N=C\c1ccccc1OC/C=C/c1ccccc1`?
MITF TRPM1 HTS: 98*; Vif inh: -5; Wnt bcat act: 2; esBAF inh: 49*; Xi reactivation: 1

Results for C#CCn1cnc2c(cnn2-c2ccc(C)c(C)c2)c1=O ?
MITF TRPM1 HTS: 66; Vif inh: -9; esBAF inh: 66*

How did CO[C@@H]1CN(C)C(=O)c2ccc(NC(C)=O)cc2OC[C@@H](C)N(Cc2ccncc2)C[C@@H]1C do in these assays?
Xi reactivation: 0

How did Cc1ccccc1OCCn1c(=O)sc2ccccc21 do in these assays?
MITF TRPM1 HTS: 14; Vif inh: 0; Wnt bcat act: -1; esBAF inh: 63*

Results for CSc1nc2ccc3nc(NC(=O)c4ccccc4)sc3c2s1 ?
MITF TRPM1 HTS: 42; Vif inh: -1; Wnt bcat act: 28; esBAF inh: 50*; Xi reactivation: 0

What do the screens show for `COc1ccccc1/C=C1\SC(=S)N(CCC(=O)N2CCCCC2CCO)C1=O` (stereo not drawn)?
MITF TRPM1 HTS: 2; Vif inh: -3; Wnt bcat act: 0; esBAF inh: 1; Xi reactivation: 0

Results for Cc1cccc2c1-c1sc(C(=O)Nc3cccnc3)cc1CO2 ?
MITF TRPM1 HTS: 64; Vif inh: -9; Wnt bcat act: -1; esBAF inh: 50*; Xi reactivation: 0

What do the screens show for `COc1ccc(C)cc1Nc1nc(N)c2ccccc2n1`?
Vif inh: -3; Wnt bcat act: -1; esBAF inh: 13; Xi reactivation: 0

What do the screens show for `CN(C)CC(=O)N1[C@@H]2Cn3c(ccc(-c4ccccc4)c3=O)[C@H]1[C@@H](C(=O)N1CCOCC1)[C@@H]2CO`?
esBAF inh: -5; Xi reactivation: 0

How did O=C(CCc1ccccc1)Nc1ccc(NC(=O)c2ccco2)nc1 do in these assays?
MITF TRPM1 HTS: inconclusive; Vif inh: 17; Wnt bcat act: 36*; esBAF inh: 36

Results for CO[C@@H]1CN(C)C(=O)c2cc(NC(=O)c3cc(C)on3)ccc2OC[C@@H](C)NC[C@@H]1C ?
esBAF inh: -6; Xi reactivation: 0

Results for COCc1nc(-c2ccc(-c3ccc(C)cc3)nc2OC)no1 ?
Vif inh: 4; Wnt bcat act: 39*; esBAF inh: 43*

How did O=Cc1ccc(OCc2ccc3ccccc3c2)cc1 do in these assays?
MITF TRPM1 HTS: 103*; Vif inh: 2; Wnt bcat act: 16; esBAF inh: 50*; Xi reactivation: 0

What do the screens show for `O=C(/C=C/c1ccc(Cl)c([N+](=O)[O-])c1)Nc1cccnc1`?
MITF TRPM1 HTS: 20; Vif inh: 11; Wnt bcat act: 0; esBAF inh: 53*

What do the screens show for `Clc1cccc(-c2cc3nc4c(c(N5CCN(c6cnccn6)CC5)n3n2)CCCC4)c1`?
MITF TRPM1 HTS: 47; Vif inh: -5; Wnt bcat act: 3; esBAF inh: 47*

What do the screens show for `COc1ccc(CCNC(=O)CCSCc2ccccc2F)cc1OC`?
MITF TRPM1 HTS: 6; Vif inh: 2; Wnt bcat act: 2; esBAF inh: 2; Xi reactivation: 0

How did CC(Sc1ccccc1)C(=O)NCCc1ccccc1 (stereo not drawn) do in these assays?
Vif inh: -4; Wnt bcat act: 5; esBAF inh: 63*; Xi reactivation: 0

How did O=C(/C=C/c1cccs1)Nc1ccncc1 do in these assays?
MITF TRPM1 HTS: 42; Vif inh: -5; Wnt bcat act: 7; Xi reactivation: 0

How did Cc1ccccc1NC(=O)CNC(=O)c1ccc(C(F)(F)F)cc1 do in these assays?
MITF TRPM1 HTS: 5; Vif inh: -3; Wnt bcat act: -1; Xi reactivation: 0

How did Cn1ncc(Cl)c1C(=O)Nc1ccc2c(c1)OCO2 do in these assays?
MITF TRPM1 HTS: 10; Vif inh: -3; Wnt bcat act: 1; esBAF inh: 17; Xi reactivation: 0

Results for O=C(O)c1ccc(/C=N/N2CCN(c3ccccc3)CC2)cc1 ?
MITF TRPM1 HTS: 35; Vif inh: -9; Wnt bcat act: 6; esBAF inh: 42*; Xi reactivation: 0
